Series [1] concerns the target NT-3 growth factor receptor (Homo sapiens, UniProt Q16288). The experiment in a line: Inhibition of human TRKC using poly[Glu:Tyr] (4:1) as substrate in presence of [gamma33P]ATP by hotspot assay.
In series [2] the test system is J774. The experiment in a line: Antiinflammatory activity in mouse J774 cells assessed as inhibition of LPS-induced NO production at 1 uM preincubated for 2 hrs followed by LPS stimulation and measured after 22 hrs by Griess reagent based assay relative to control. It is filed as functional. The method, boiled down: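 J774 macrophages seeded at 2*10^4 cells/mL, 24 h at 37 °C 5% CO₂; compound in DMSO at 1 µM, 3 replicate wells, 2 h pre-incubation, then LPS at 1 ug/mL final for 22 h. Supernatant nitrite read with Griess reagent at 540 nm against a sodium nitrite standard curve. Inhibition % = (model − compound)/(model − control) NO ×100; mean ± SD, three independent experiments.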
A general note: The Griess reaction detects nitrite, a stable product of nitric oxide.

The species named for series [3] is Homo sapiens. The experiment in a line: Selectivity ratio of IC50 for human TRKC to IC50 for human NIK.
Series [4] is filed under the species Homo sapiens. The experiment in a line: Selectivity ratio of IC50 for human LRRK2 to IC50 for human NIK.
The species entered for series [5] is Homo sapiens. The experiment in a line: Selectivity ratio of IC50 for human JAK3 to IC50 for human NIK.
The subject of the next series is T-cell. The series is described as follows: Growth inhibition of mouse T cells at 10 uM after 48 hrs by CCK8 assay. The series is classed as cell-based. The method, boiled down: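 Unstimulated mouse splenic T cells exposed to compound at 10 µM. Growth read by CCK-8 absorbance; […]. Mean ± SD, three independent experiments.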
On the technique in general: Formazan colour is commonly taken as a measure of viable cells.

Series [6] is described as follows: Elimination half life in monkey liver microsomes incubated for 10 mins followed by potassium phosphate buffer addition and measured after 5 to 60 mins by LC-MS/MS analysis. The following applies: rhesus monkey, read-out: beta t1/2. The series is classed as ADME, Macaca mulatta, Microsome. The procedure, abridged: (§1)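 Rat, dog, monkey or human liver microsomes pre-incubated with compound at 37 °C for 10 min; reaction started after pre-warming and stopped at 5, 15, 30, 60 min with chilled quench containing tolbutamide and labetalol. No-cofactor control in 100 mM potassium phosphate for 60 min. LC-MS/MS analysis; first-order fit: k = −slope, T1/2 = 0.693/k, CLint = k/microsomal protein concentration.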

A short description of series [7]: Intrinsic clearance in monkey liver microsomes assessed as per mg of protein incubated for 10 mins followed by potassium phosphate buffer addition and measured after 5 to 60 mins by LC-MS/MS analysis. The series is classed as ADME, Macaca mulatta, Microsome. Particulars: rhesus monkey, read-out: CLH. The procedure, abridged: as §1
On the technique in general: Liver microsomes are vesicles of endoplasmic reticulum, rich in cytochrome P450 enzymes.

Series [8] can be described thus: Intrinsic clearance in rat liver microsomes assessed as per mg of protein incubated for 10 mins followed by potassium phosphate buffer addition and measured after 5 to 60 mins by LC-MS/MS analysis. The following applies: read-out: CLH. It is filed as ADME, Microsome. The procedure, abridged:
as §1

A short description of series [9]: Volume of distribution in Sprague-Dawley rat at 1 mg/kg, iv administered as single bolus dose by LC-MS/MS analysis. The series is classed as ADME, organism-based. The following applies: in vivo. The method, boiled down:
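SD rats, 3 per group. Single IV bolus at 1 mg/kg in DMSO:PEG200:saline 20:20:60 (0.2 mg/mL), or oral gavage at 10 mg/kg as suspension in 0.5% CMC-Na/0.2% Tween 80 (1 mg/mL). Plasma protein-precipitated with acetonitrile containing internal standards, then quantified by LC-MS/MS. Parameters derived by noncompartmental analysis. Mean ± SD.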

For series [10], the target named is Mitogen-activated protein kinase kinase kinase 14 (Mus musculus) (UniProt Q9WUL6). The experiment in a line: Inhibition of NIK in mouse J774 cells assessed as reduction in LPS-induced IL6 mRNA level by SYBR green dye-based quantitative PCR analysis. It is filed as cell-based. The procedure, abridged: (§2)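 LPS-stimulated J774 macrophages; mRNA quantified by qPCR using 4 µL cDNA plus 16 µL master mix per reaction. Mean ± SD of three biological replicates; significance by two-tailed Student's t-test against the model group.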

Series [11] deals with J774. The experiment in a line: Antiinflammatory activity in mouse J774 cells assessed as reduction in LPS-induced IL-1 beta mRNA level by SYBR green dye-based quantitative PCR analysis. It is filed as functional, cell-based. The procedure, abridged:
as §2

The subject of series [12] is J774. The series is described as follows: Antiinflammatory activity in mouse J774 cells assessed as reduction in LPS-induced CCL3 mRNA level by SYBR green dye-based quantitative PCR analysis. It is filed as functional, cell-based. The procedure, abridged: as §2
Series [13] has as its system J774. The experiment in a line: Antiinflammatory activity in mouse J774 cells assessed as reduction in LPS-induced NOS2 mRNA level by SYBR green dye-based quantitative PCR analysis. It is filed as functional, cell-based. The method, boiled down: as §2
In series [14] the test system is Mus musculus. The experiment in a line: Protection against IMQ-induced dermatitis in C57 mouse model of psoriasis assessed as reduction in invasive erythema at 60 to 120 mg/kg, ig administered once daily starting from day 3 post IMQ-challenge and measured 2 days post-last dose of IMQ. It is filed as functional, organism-based. The method, boiled down: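 C57 mice given 5% imiquimod cream on the back once daily for 7 days; intragastric dosing 60 or 120 mg/kg once daily from day 3 to end, n = 6 per group. Dorsal skin phenotype assessed by imaging.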

The subject of series [15] is Mus musculus. The experiment in a line: Suppression of IMQ-induced psoriasis in ig dosed C57 mouse assessed as reduction in serum IL-17A level administered once daily starting from day 3 post IMQ-challenge and measured 2 days post-last dose of IMQ by ELISA. It is filed as functional, organism-based. The method, boiled down:
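IMQ-induced C57 mice (5% cream 7 days; 60 or 120 mg/kg i.g. daily from day 3). Blood collected at end of dosing, held 12 h at 4 °C, centrifuged; serum IL-17A by ELISA. Mean ± SEM.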

The subject of series [16] is Mus musculus. The experiment in a line: Suppression of epidermal and dermal cell proliferation in C57 mouse model of IMQ-induced psoriasis assessed as reduction in Ki67 expression in back skin psoriatic lesions at 120 mg/kg, ig administered starting from day 3 post IMQ-challenge and measured 2 days post-last dose of IMQ by immunohistochemical analysis relative to control. The series is classed as functional. The following applies: C57, topical. The procedure, abridged:
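C57 mice given 5% imiquimod cream on back skin q.d. for seven days. Gavage q.d. at 60 or 120 mg/kg from day 3, n = 6 per group. Back-skin frozen sections (6 µm) stained for Ki67 by IHC. % Ki67+ of total cells quantified and normalized to IMQ-only model group. Two-tailed t-test, mean ± SD.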

Series [17] addresses Mitogen-activated protein kinase kinase kinase 14 (Mus musculus) (UniProt Q9WUL6). The experiment in a line: In vivo inhibition of NIK in po dosed C57 mouse model of IMQ-induced psoriasis assessed as reduction in P52 expression in back skin administered starting from day 3 post IMQ-challenge and measured 2 days post-last dose of IMQ by Western blot analysis. The series is classed as functional, organism-based. The procedure, abridged: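 IMQ-induced psoriasis in C57 mice, 5% cream daily for 7 days, oral dosing 60 or 120 mg/kg from day 3. Back-skin protein extracts probed by western blot for p100 and p52; band optical density normalized to GAPDH.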

SMILES strings stand for the structures. Activity calls are given as the source filed them. The calls are words filed in the database; no cut-off is given here.

The values that follow come from ChEMBL document CHEMBL4616671, “Identification of N-Phenyl-7H-pyrrolo[2,3-d]pyrimidin-4-amine Derivatives as Novel, Potent, and Selective NF-κB Inducing Kinase (NIK) Inhibitors for the Treatment of Psoriasis” (J Med Chem, 2020).

Mitogen-activated protein kinase kinase kinase 14 (Mus musculus), sequence (Q9WUL6 whole entry): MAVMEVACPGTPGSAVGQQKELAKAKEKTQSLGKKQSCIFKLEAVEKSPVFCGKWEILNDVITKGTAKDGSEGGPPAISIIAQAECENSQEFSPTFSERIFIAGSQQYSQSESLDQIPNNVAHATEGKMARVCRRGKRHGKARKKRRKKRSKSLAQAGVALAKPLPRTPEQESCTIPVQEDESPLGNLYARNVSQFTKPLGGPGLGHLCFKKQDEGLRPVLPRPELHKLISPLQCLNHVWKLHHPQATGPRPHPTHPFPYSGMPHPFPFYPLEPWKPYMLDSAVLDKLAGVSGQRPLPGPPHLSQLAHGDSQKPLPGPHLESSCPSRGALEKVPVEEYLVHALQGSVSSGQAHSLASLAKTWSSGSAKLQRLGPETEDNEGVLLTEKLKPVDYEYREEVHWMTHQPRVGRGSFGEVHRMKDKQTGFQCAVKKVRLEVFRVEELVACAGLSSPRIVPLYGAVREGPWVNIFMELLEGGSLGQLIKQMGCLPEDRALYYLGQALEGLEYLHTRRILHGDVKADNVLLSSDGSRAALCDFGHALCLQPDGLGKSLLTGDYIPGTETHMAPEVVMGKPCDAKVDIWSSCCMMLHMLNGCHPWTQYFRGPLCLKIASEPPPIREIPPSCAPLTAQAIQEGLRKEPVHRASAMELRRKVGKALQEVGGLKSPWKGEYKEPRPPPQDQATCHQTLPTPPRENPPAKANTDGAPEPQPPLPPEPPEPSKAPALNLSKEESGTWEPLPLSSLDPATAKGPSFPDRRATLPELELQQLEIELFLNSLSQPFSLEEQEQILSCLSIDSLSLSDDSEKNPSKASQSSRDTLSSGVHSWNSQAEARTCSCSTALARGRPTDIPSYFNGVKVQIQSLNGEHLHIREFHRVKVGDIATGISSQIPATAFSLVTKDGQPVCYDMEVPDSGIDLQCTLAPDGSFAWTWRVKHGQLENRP
NT-3 growth factor receptor, sequence (Q16288 whole entry): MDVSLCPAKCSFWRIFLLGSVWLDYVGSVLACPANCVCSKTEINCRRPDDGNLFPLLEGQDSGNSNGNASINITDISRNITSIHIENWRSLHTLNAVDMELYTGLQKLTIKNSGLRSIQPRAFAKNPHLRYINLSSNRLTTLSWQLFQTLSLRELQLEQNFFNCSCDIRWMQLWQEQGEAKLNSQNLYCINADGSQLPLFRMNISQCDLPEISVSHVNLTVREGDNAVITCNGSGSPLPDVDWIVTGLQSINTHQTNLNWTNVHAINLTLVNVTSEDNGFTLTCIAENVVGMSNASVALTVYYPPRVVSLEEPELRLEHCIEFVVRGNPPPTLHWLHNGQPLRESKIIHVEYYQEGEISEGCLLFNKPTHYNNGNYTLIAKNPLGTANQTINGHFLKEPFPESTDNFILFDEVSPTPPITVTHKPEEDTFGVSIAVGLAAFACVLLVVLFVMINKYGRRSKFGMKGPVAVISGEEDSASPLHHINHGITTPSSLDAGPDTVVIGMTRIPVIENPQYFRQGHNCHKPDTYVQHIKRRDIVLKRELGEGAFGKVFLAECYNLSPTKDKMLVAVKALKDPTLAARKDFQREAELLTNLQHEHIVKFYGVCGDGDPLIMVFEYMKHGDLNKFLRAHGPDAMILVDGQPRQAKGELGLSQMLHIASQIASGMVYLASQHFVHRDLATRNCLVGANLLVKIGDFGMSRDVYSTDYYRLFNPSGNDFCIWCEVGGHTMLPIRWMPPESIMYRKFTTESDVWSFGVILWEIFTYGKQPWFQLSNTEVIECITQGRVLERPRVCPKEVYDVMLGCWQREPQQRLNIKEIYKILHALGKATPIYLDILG

In the case of `CC(O)(C#Cc1ccc(N2CCOCC2)c(Nc2ncnc3[nH]ccc23)c1)c1nccs1` (racemic), in series [1], the IC50 (as a rule, the point on the concentration scale where inhibition reaches its midpoint) is 50.1 nM. Further, the inhibition (as a rule, how much of the control response was suppressed) at 1 µM in the series on J774 [2] came out at 86.3%. Also, the Ratio IC50 in the series listed under Homo sapiens [3], in the series listed under Homo sapiens [4] and in the series filed under Homo sapiens [5] was 4 to 20 each time. In addition, the Activity entry with T-cell is “Non-Toxic”. Besides, in [6], the half-life was 18 min. For the same molecule, the microsomal CLint in series [7] was found to be 76.8 µL/min/mg; in [8] it was 45 µL/min/mg. The volume of distribution (Vd) (commonly a proportionality between amount in the body and measured concentration, not a real space) in series [9] was 2.73 L/kg. Besides, in series [10], the inhibition entry is “Active”. The result in the series with J774 [11], with J774 [12], in the series with J774 [13] and in the series on Mus musculus [14] was Active. For the same molecule, the inhibition entry (with Mus musculus [15]; in [17]) was “Dose-dependent effect” throughout. For the same molecule, the inhibition in vivo (usually the relative decrease from the control value, in per cent) at 120 mg/kg in the series on Mus musculus [16] was found to be 83%.
